# Test system: Staphylococcus aureus
# Assay: Antibacterial activity against Staphylococcus aureus after 24 hrs by MTT assay
# Assay type: functional
# In short: (§1)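 Broth microdilution MIC in MH medium. Compounds from a 50 mg/mL DMSO stock were serially diluted in medium. Inoculum was about 10⁵ cfu/mL, each concentration in triplicate, incubated at 37 °C for 24 h. MIC was read visually, then confirmed by adding PBS with 2 mg/mL MTT and incubating 4–5 h at room temperature. A compound-free medium control checked for any MTT effect on growth.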
row,MIC [µg/mL],Structure (SMILES)
1,3.4,O=c1c(-c2ccc(O)cc2)coc2cc(OCCCNCc3ccco3)cc(O)c12
2,> 50,O=c1c(-c2ccc(O)cc2)coc2cc(OCCCCBr)cc(O)c12
3,> 50,O=c1c(-c2ccc(O)cc2)coc2cc(OCCCN3CCCCC3)cc(O)c12
4,18.5,O=c1c(-c2ccc(O)cc2)coc2cc(OCCCN3CCCC3)cc(O)c12
5,> 50,O=c1c(-c2ccc(O)cc2)coc2cc(OCCCCN3CCCCC3)cc(O)c12

# The next lines start with the compound.
row,Structure (SMILES),MIC [µg/mL]
1,CCCCN(CCCC)CCCCOc1cc(O)c2c(=O)c(-c3ccc(O)cc3)coc2c1,1.7
2,O=c1c(-c2ccc(O)cc2)coc2cc(OCCN3CCCCC3)cc(O)c12,> 50
3,CCCCN(CCCC)CCCOc1cc(O)c2c(=O)c(-c3ccc(O)cc3)coc2c1,17.1
4,O=c1c(-c2ccc(O)cc2)coc2cc(OCCN3CCCC3)cc(O)c12,49.6

# Test system: Pseudomonas fluorescens
# Assay: Antibacterial activity against Pseudomonas fluorescens after 24 hrs by MTT assay
# Assay type: functional
# In short: as §1
row,MIC [µg/mL],Structure (SMILES)
1,10.5,O=c1c(-c2ccc(O)cc2)coc2cc(OCCCNCc3ccco3)cc(O)c12
2,> 50,O=c1c(-c2ccc(O)cc2)coc2cc(OCCCCBr)cc(O)c12
3,> 50,O=c1c(-c2ccc(O)cc2)coc2cc(OCCCN3CCCCC3)cc(O)c12
4,20.5,O=c1c(-c2ccc(O)cc2)coc2cc(OCCCN3CCCC3)cc(O)c12
5,> 50,O=c1c(-c2ccc(O)cc2)coc2cc(OCCCCN3CCCCC3)cc(O)c12

# Second part, the compound before the results:
row,Structure (SMILES),MIC [µg/mL]
1,CCCCN(CCCC)CCCCOc1cc(O)c2c(=O)c(-c3ccc(O)cc3)coc2c1,13.2
2,O=c1c(-c2ccc(O)cc2)coc2cc(OCCN3CCCCC3)cc(O)c12,> 50
3,CCCCN(CCCC)CCCOc1cc(O)c2c(=O)c(-c3ccc(O)cc3)coc2c1,18.5
4,O=c1c(-c2ccc(O)cc2)coc2cc(OCCN3CCCC3)cc(O)c12,28.5

# Test system: Bacillus subtilis
# Assay: Antibacterial activity against Bacillus subtilis after 24 hrs by MTT assay
# Assay type: functional
# In short: as §1
row,MIC [µg/mL],Structure (SMILES)
1,12.5,O=c1c(-c2ccc(O)cc2)coc2cc(OCCCNCc3ccco3)cc(O)c12
2,> 50,O=c1c(-c2ccc(O)cc2)coc2cc(OCCCCBr)cc(O)c12
3,> 50,O=c1c(-c2ccc(O)cc2)coc2cc(OCCCN3CCCCC3)cc(O)c12
4,48.5,O=c1c(-c2ccc(O)cc2)coc2cc(OCCCN3CCCC3)cc(O)c12
5,> 50,O=c1c(-c2ccc(O)cc2)coc2cc(OCCCCN3CCCCC3)cc(O)c12

# The next lines start with the compound.
row,Structure (SMILES),MIC [µg/mL]
1,CCCCN(CCCC)CCCCOc1cc(O)c2c(=O)c(-c3ccc(O)cc3)coc2c1,3.7
2,O=c1c(-c2ccc(O)cc2)coc2cc(OCCN3CCCCC3)cc(O)c12,> 50
3,CCCCN(CCCC)CCCOc1cc(O)c2c(=O)c(-c3ccc(O)cc3)coc2c1,> 50
4,O=c1c(-c2ccc(O)cc2)coc2cc(OCCN3CCCC3)cc(O)c12,> 50

# Test system: Aspergillus niger
# Assay: Antifungal activity against Aspergillus niger after 48 hrs by MTT assay
# Assay type: functional
# In short: (§2)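 Antifungal MIC by microdilution in RPMI-1640 medium. Compounds came from a 50 mg/mL DMSO stock and were serially diluted. Inoculum was about 10⁵ cfu/mL, with triplicate wells per concentration, incubated at 37 °C for 48 h. MIC was judged visually, followed by PBS containing 2 mg/mL MTT for 4–5 h at room temperature for the colorimetric read. A compound-free control tested MTT interference.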
row,MIC [µg/mL],Structure (SMILES)
1,45.5,O=c1c(-c2ccc(O)cc2)coc2cc(OCCCNCc3ccco3)cc(O)c12
2,> 50,O=c1c(-c2ccc(O)cc2)coc2cc(OCCCCBr)cc(O)c12
3,> 50,O=c1c(-c2ccc(O)cc2)coc2cc(OCCCN3CCCCC3)cc(O)c12
4,23.5,O=c1c(-c2ccc(O)cc2)coc2cc(OCCCN3CCCC3)cc(O)c12
5,> 50,O=c1c(-c2ccc(O)cc2)coc2cc(OCCCCN3CCCCC3)cc(O)c12

# Continued, compound first:
row,Structure (SMILES),MIC [µg/mL]
1,CCCCN(CCCC)CCCCOc1cc(O)c2c(=O)c(-c3ccc(O)cc3)coc2c1,> 50
2,O=c1c(-c2ccc(O)cc2)coc2cc(OCCN3CCCCC3)cc(O)c12,> 50
3,CCCCN(CCCC)CCCOc1cc(O)c2c(=O)c(-c3ccc(O)cc3)coc2c1,> 50
4,O=c1c(-c2ccc(O)cc2)coc2cc(OCCN3CCCC3)cc(O)c12,39.8

# Test system: Trichophyton rubrum
# Assay: Antifungal activity against Trichophyton rubrum after 48 hrs by MTT assay
# Assay type: functional
# In short: as §2
row,MIC [µg/mL],Structure (SMILES)
1,> 50,O=c1c(-c2ccc(O)cc2)coc2cc(OCCCNCc3ccco3)cc(O)c12
2,> 50,O=c1c(-c2ccc(O)cc2)coc2cc(OCCCCBr)cc(O)c12
3,> 50,O=c1c(-c2ccc(O)cc2)coc2cc(OCCCN3CCCCC3)cc(O)c12
4,21.5,O=c1c(-c2ccc(O)cc2)coc2cc(OCCCN3CCCC3)cc(O)c12
5,> 50,O=c1c(-c2ccc(O)cc2)coc2cc(OCCCCN3CCCCC3)cc(O)c12

# Second part, the compound before the results:
row,Structure (SMILES),MIC [µg/mL]
1,CCCCN(CCCC)CCCCOc1cc(O)c2c(=O)c(-c3ccc(O)cc3)coc2c1,> 50
2,O=c1c(-c2ccc(O)cc2)coc2cc(OCCN3CCCCC3)cc(O)c12,> 50
3,CCCCN(CCCC)CCCOc1cc(O)c2c(=O)c(-c3ccc(O)cc3)coc2c1,> 50
4,O=c1c(-c2ccc(O)cc2)coc2cc(OCCN3CCCC3)cc(O)c12,> 50

# Test system: Escherichia coli
# Assay: Antibacterial activity against Escherichia coli after 24 hrs by MTT assay
# Assay type: functional
# In short: as §1
row,MIC [µg/mL],Structure (SMILES)
1,> 50,O=c1c(-c2ccc(O)cc2)coc2cc(OCCCNCc3ccco3)cc(O)c12
2,> 50,O=c1c(-c2ccc(O)cc2)coc2cc(OCCCCBr)cc(O)c12
3,> 50,O=c1c(-c2ccc(O)cc2)coc2cc(OCCCN3CCCCC3)cc(O)c12
4,> 50,O=c1c(-c2ccc(O)cc2)coc2cc(OCCCN3CCCC3)cc(O)c12
5,> 50,O=c1c(-c2ccc(O)cc2)coc2cc(OCCCCN3CCCCC3)cc(O)c12

# More lines, now with the values behind:
row,Structure (SMILES),MIC [µg/mL]
1,CCCCN(CCCC)CCCCOc1cc(O)c2c(=O)c(-c3ccc(O)cc3)coc2c1,> 50
2,O=c1c(-c2ccc(O)cc2)coc2cc(OCCN3CCCCC3)cc(O)c12,> 50
3,CCCCN(CCCC)CCCOc1cc(O)c2c(=O)c(-c3ccc(O)cc3)coc2c1,> 50
4,O=c1c(-c2ccc(O)cc2)coc2cc(OCCN3CCCC3)cc(O)c12,> 50

# Test system: Candida albicans
# Assay: Antifungal activity against Candida albicans after 48 hrs by MTT assay
# Assay type: functional
# In short: as §2
row,MIC [µg/mL],Structure (SMILES)
1,> 50,O=c1c(-c2ccc(O)cc2)coc2cc(OCCCNCc3ccco3)cc(O)c12
2,> 50,O=c1c(-c2ccc(O)cc2)coc2cc(OCCCCBr)cc(O)c12
3,> 50,O=c1c(-c2ccc(O)cc2)coc2cc(OCCCN3CCCCC3)cc(O)c12
4,20.5,O=c1c(-c2ccc(O)cc2)coc2cc(OCCCN3CCCC3)cc(O)c12
5,> 50,O=c1c(-c2ccc(O)cc2)coc2cc(OCCCCN3CCCCC3)cc(O)c12

# The remaining lines, values behind:
row,Structure (SMILES),MIC [µg/mL]
1,CCCCN(CCCC)CCCCOc1cc(O)c2c(=O)c(-c3ccc(O)cc3)coc2c1,> 50
2,O=c1c(-c2ccc(O)cc2)coc2cc(OCCN3CCCCC3)cc(O)c12,> 50
3,CCCCN(CCCC)CCCOc1cc(O)c2c(=O)c(-c3ccc(O)cc3)coc2c1,> 50
4,O=c1c(-c2ccc(O)cc2)coc2cc(OCCN3CCCC3)cc(O)c12,> 50

# From ChEMBL document CHEMBL1141667, “Synthesis and antimicrobial activities of 7-O-modified genistein derivatives” (2008)
